Results as given in ChEMBL document CHEMBL1147524, “Modified norcantharidins; synthesis, protein phosphatases 1 and 2A inhibition, and anticancer activity” (Bioorg Med Chem Lett, 2004).

Experiments:
A2780 = assay: 50% growth inhibition of A2780 (Human ovarian carcinoma) cell line compared with untreated control cells; format: functional
Summary of the method: (§1)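 MTT assay in cells in logarithmic growth, plated in triplicate at 2,500–3,500 cells/well and grown 24 h before test agent was added (day 0). Cultures at 37 °C, 5% CO₂, in media with 10% foetal bovine serum, penicillin, streptomycin and glutamine. Agents were dissolved in DMSO as 5 mM stocks. Absorbance was read at 540 nm. GI50 was taken from the optical density difference between day 0 and the end of drug exposure.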

G-401 = assay: 50% growth inhibition of G401 (human kidney carcinoma) cell line compared with untreated control cells; format: functional; summary of the method: as §1
NCI-H460 = assay: 50% growth inhibition of H460 (human lung carcinoma) cell line compared with untreated control cells; format: functional; summary of the method: as §1
HT-29 = assay: 50% growth inhibition of HT-29 (human colorectal carcinoma) cell line compared with untreated control cells; format: functional; summary of the method: as §1
L1210 = assay: 50% growth inhibition of L1210 (murine leukemia) cell line compared with untreated control cells; format: functional; settings: Mus musculus; summary of the method: as §1
[1] = Inhibitory activity against protein phosphatase 2A from human red blood cells
Summary of the method: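 Purified PP2A (0.3 mU/well) was preincubated 10 min with inhibitor in 50 mM Tris–HCl, pH 7.0, with CaCl₂. The reaction was started with hexapeptide substrate […] (200 μM), run 60 min at room temperature, and stopped with malachite green. A650 was read after 10 min. IC50 came from dose–response curves as the mean of three independent replicates.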

Compound | GI50 (A2780) [µM] | GI50 (NCI-H460) [µM] | GI50 (HT-29) [µM] | GI50 (L1210) [µM] | IC50 [1] [µM] | GI50 (G-401) [µM]
COC(=O)C1C(C(=O)Nc2ccc(Cl)cc2)[C@H]2CC[C@@H]1O2 (stereo not given in full) | 98 | > 100 | > 100 | > 100 | > 100 | > 100
COC(=O)c1cccc(NC(=O)C2C(C(=O)O)[C@@H]3C=C[C@H]2O3)c1 (stereo not given in full) | 97 | > 100 | > 100 | > 100 | 12 | > 100
COC(=O)c1cccc(NC(=O)C2C(C(=O)O)[C@@H]3CC[C@H]2O3)c1 (stereo not given in full) | 90 | > 100 | > 100 | > 100 | 7.7 | > 100
CCOC(=O)c1ccc(NC(=O)C2C(C(=O)O)[C@@H]3C=C[C@H]2O3)cc1 (stereo not given in full) | 83 | > 100 | > 100 | > 100 | 21 | > 100
CC(=O)NC[C@@]12C=C[C@@H](O1)C1C(=O)OC(=O)[C@H]12 (stereo not given in full) | 98 | > 100 | > 100 | > 100 | > 100 | > 100
CC(=O)NC[C@@]12CC[C@@H](O1)C1C(=O)OC(=O)[C@H]12 (stereo not given in full) | 95 | > 100 | > 100 | > 100 | > 100 | > 100
O=C1OC(=O)C2C1[C@@H]1CC[C@H]2O1 (stereo not given in full) | 39 | 50 | 33 | 13 | 0.96 | 35
C[C@@]12C(=O)OC(=O)[C@]1(C)[C@H]1CC[C@@H]2O1 [CANTHARIDIN] | 10 | 4.3 | 6.4 | 15 | 0.6 | 3.5

Second part, led by results:

GI50 (A2780) [µM] | GI50 (NCI-H460) [µM] | GI50 (HT-29) [µM] | GI50 (L1210) [µM] | IC50 [1] [µM] | Compound | GI50 (G-401) [µM]
82 | > 100 | > 100 | > 100 | 7 | O=C(O)c1cccc(NC(=O)C2C(C(=O)O)[C@@H]3C=C[C@H]2O3)c1 (stereo not given in full) | > 100
85 | > 100 | > 100 | > 100 | > 100 | N#CC[C@]12C=C[C@H](O1)[C@@H]1C(=O)OC(=O)C12 (stereo not given in full) | > 100
40 | 41 | 49 | 48 | 3.2 | CN(C)C(=O)C1C(C(=O)O)[C@@H]2C=C[C@H]1O2.CNC (stereo not given in full) | 25
88 | > 100 | 89 | > 100 | > 100 | CN.CNC(=O)C1C(C(=O)O)[C@@H]2C=C[C@H]1O2 (stereo not given in full) | > 100
80 | > 100 | > 100 | > 100 | 9.2 | CCOC(=O)c1ccc(NC(=O)C2C(C(=O)O)[C@@H]3CC[C@H]2O3)cc1 (stereo not given in full) | > 100
30 | 43 | 57 | 49 | 13 | O=C(OC[C@H]1C[C@@H]2O[C@H]1[C@H]1C(=O)OC(=O)[C@H]12)c1ccccc1 | 53
81 | > 100 | > 100 | > 100 | > 100 | O=C(O)C1C(C(=O)OCc2ccccc2)[C@H]2CC[C@@H]1O2 (single isomer, unassigned) | > 100
